Test results reported in ChEMBL document CHEMBL3352689 (J Med Chem, 2014).

What was measured:
Collagenase 3 = Collagenase 3 (Homo sapiens, UniProt P45452); assay: Inhibition of human recombinant MMP13 using Cy3-PLGLK(Cy5Q)AR-NH2 as substrate after 40 mins by spectrofluorimetry
Rattus norvegicus [1] = assay: Intrinsic clearance in iv dosed rat; assay type: ADME, organism-based; settings: in vivo
Liver microsome [2] = assay: Metabolic stability in rat liver microsomes; assay type: ADME
Summary of the method: (§1)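 The free acid was incubated with hepatic microsomes of each species. Stability is reported as clearance in μL/min/mg microsomal protein.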

Rattus norvegicus [3] = assay: Toxicity in rat at 200 mg/kg/day; assay type: organism-based; settings: in vivo
[4] = Volume of distribution at steady state in rat at 1 mg/kg, iv; assay type: ADME, organism-based; set-up: dose 1 mg/kg, route intravenous; settings: in vivo, read-out: Vdss
Summary of the method: (§2)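 Three male animals per species. Dosing was intravenous, with the compound in DMA/PEG400 or DMSO. Steady-state volume of distribution and total body clearance were derived from plasma levels.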

[5] = Total clearance in rat at 1 mg/kg, iv; assay type: ADME, organism-based; set-up: dose 1 mg/kg, route intravenous; settings: in vivo; summary of the method: as §2
[6] = Tmax in rat at 10 mg/kg, po; assay type: ADME, organism-based; set-up: dose 10 mg/kg, route oral; settings: in vivo
Summary of the method: (§3)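 Three male animals per species. The sodium salt was given as a single oral dose in 0.5% methyl cellulose. Plasma Tmax, Cmax, AUC and oral bioavailability were derived.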

[7] = Cmax in rat at 10 mg/kg, po; assay type: ADME, organism-based; set-up: dose 10 mg/kg, route oral; settings: in vivo; summary of the method: as §3
[8] = AUC in rat at 10 mg/kg, po; assay type: ADME, organism-based; set-up: dose 10 mg/kg, route oral; settings: plasma; summary of the method: as §3
[9] = Oral bioavailability in rat at 10 mg/kg; assay type: ADME, organism-based; settings: in vivo; summary of the method: as §3
Rattus norvegicus [10] = assay: Oral bioavailability in rat assessed as 4-[2-({6-Fluoro-2-[({[3-(methyloxy)phenyl]methyl}amino)-carbonyl]-4-oxo-3,4-dihydroquinazolin-5-yl}oxy)ethyl]-benzoic acid at 3 mg/kg; assay type: ADME, organism-based; settings: in vivo
Summary of the method: (§4)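 The free-acid form was dosed orally in 0.5% methyl cellulose at 3 mg/kg to three male animals. Oral bioavailability was calculated.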

[11] = Volume of distribution at steady state in guinea pig at 1 mg/kg, iv; assay type: ADME, organism-based, Cavia porcellus; set-up: dose 1 mg/kg, route intravenous; settings: in vivo, read-out: Vdss; summary of the method: as §2
[12] = Total clearance in guinea pig at 1 mg/kg, iv; assay type: ADME, organism-based, Cavia porcellus; set-up: dose 1 mg/kg, route intravenous; settings: in vivo; summary of the method: as §2
[13] = Tmax in guinea pig at 3 mg/kg, po; assay type: ADME, organism-based, Cavia porcellus; set-up: dose 3 mg/kg, route oral; settings: in vivo; summary of the method: as §3
[14] = Cmax in guinea pig at 3 mg/kg, po; assay type: ADME, organism-based, Cavia porcellus; set-up: dose 3 mg/kg, route oral; settings: in vivo; summary of the method: as §3
[15] = AUC in guinea pig at 3 mg/kg, po; assay type: ADME, organism-based, Cavia porcellus; set-up: dose 3 mg/kg, route oral; settings: plasma; summary of the method: as §3
[16] = Oral bioavailability in guinea pig at 3 mg/kg; assay type: ADME, organism-based, Cavia porcellus; settings: in vivo; summary of the method: as §3
Cavia porcellus = assay: Oral bioavailability in guinea pig assessed as 4-[2-({6-Fluoro-2-[({[3-(methyloxy)phenyl]methyl}amino)-carbonyl]-4-oxo-3,4-dihydroquinazolin-5-yl}oxy)ethyl]-benzoic acid at 3 mg/kg; assay type: ADME, organism-based; settings: in vivo; summary of the method: as §4
[17] = Tmax in rabbit at 10 mg/kg, po; assay type: ADME, organism-based, Oryctolagus cuniculus; set-up: dose 10 mg/kg, route oral; settings: in vivo; summary of the method: as §3
[18] = Cmax in rabbit at 10 mg/kg, po; assay type: ADME, organism-based, Oryctolagus cuniculus; set-up: dose 10 mg/kg, route oral; settings: in vivo; summary of the method: as §3
[19] = AUC in rabbit at 10 mg/kg, po; assay type: ADME, organism-based, Oryctolagus cuniculus; set-up: dose 10 mg/kg, route oral; settings: plasma; summary of the method: as §3
[20] = Oral bioavailability in rabbit at 10 mg/kg; assay type: ADME, organism-based, Oryctolagus cuniculus; settings: in vivo; summary of the method: as §3
Oryctolagus cuniculus = assay: Oral bioavailability in rabbit assessed as 4-[2-({6-Fluoro-2-[({[3-(methyloxy)phenyl]methyl}amino)-carbonyl]-4-oxo-3,4-dihydroquinazolin-5-yl}oxy)ethyl]-benzoic acid at 1 mg/kg; assay type: ADME, organism-based; settings: in vivo
Summary of the method: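 Rabbits, three males, received the free-acid form orally in 0.5% methyl cellulose at 1 mg/kg. Oral bioavailability was calculated.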

[21] = Volume of distribution at steady state in dog at 1 mg/kg, iv; assay type: ADME, organism-based, Canis lupus familiaris; set-up: dose 1 mg/kg, route intravenous; settings: in vivo, read-out: Vdss; summary of the method: as §2
[22] = Total clearance in dog at 1 mg/kg, iv; assay type: ADME, organism-based, Canis lupus familiaris; set-up: dose 1 mg/kg, route intravenous; settings: in vivo; summary of the method: as §2
[23] = Tmax in dog at 10 mg/kg, po; assay type: ADME, organism-based, Canis lupus familiaris; set-up: dose 10 mg/kg, route oral; settings: in vivo; summary of the method: as §3
[24] = Cmax in dog at 10 mg/kg, po; assay type: ADME, organism-based, Canis lupus familiaris; set-up: dose 10 mg/kg, route oral; settings: in vivo; summary of the method: as §3
[25] = AUC in dog at 10 mg/kg, po; assay type: ADME, organism-based, Canis lupus familiaris; set-up: dose 10 mg/kg, route oral; settings: plasma; summary of the method: as §3
[26] = Oral bioavailability in dog at 10 mg/kg; assay type: ADME, organism-based, Canis lupus familiaris; settings: in vivo; summary of the method: as §3
Canis familiaris = assay: Oral bioavailability in dog assessed as 4-[2-({6-Fluoro-2-[({[3-(methyloxy)phenyl]methyl}amino)-carbonyl]-4-oxo-3,4-dihydroquinazolin-5-yl}oxy)ethyl]-benzoic acid at 3 mg/kg; assay type: ADME, organism-based, Canis lupus familiaris; settings: in vivo; summary of the method: as §4
Liver = assay: Metabolic stability in guinea pig liver microsomes; assay type: ADME, Cavia porcellus; summary of the method: as §1
[27] = Metabolic stability in rabbit liver microsomes; assay type: ADME, Oryctolagus cuniculus; summary of the method: as §1
Liver microsome [28] = assay: Metabolic stability in human liver microsomes; assay type: ADME; summary of the method: as §1
Macaca fascicularis [29] = assay: AUC in monkey at 1 mg/kg, po; settings: cynomolgus monkey, plasma
Macaca fascicularis [30] = assay: Tmax in monkey at 1 mg/kg, po; settings: cynomolgus monkey, in vivo
Macaca fascicularis [31] = assay: Cmax in monkey at 1 mg/kg, po; settings: cynomolgus monkey, in vivo
Macaca fascicularis [32] = assay: Total clearance in monkey at 1 mg/kg, iv; settings: cynomolgus monkey, in vivo
Macaca fascicularis [33] = assay: Oral bioavailability in monkey at 1 mg/kg; settings: cynomolgus monkey, in vivo
[34] = Total clearance in rabbit at 0.1 mg/kg, iv; settings: in vivo
[35] = Metabolic stability in cynomolgus monkey liver microsomes
Macaca fascicularis [36] = assay: Volume of distribution at steady state in monkey at 1 mg/kg, iv; settings: cynomolgus monkey, in vivo, read-out: Vdss
[37] = Volume of distribution at steady state in rabbit at 0.1 mg/kg, iv; settings: in vivo, read-out: Vdss
Macaca fascicularis [38] = assay: Oral bioavailability in monkey assessed as 4-[2-({6-Fluoro-2-[({[3-(methyloxy)phenyl]methyl}amino)-carbonyl]-4-oxo-3,4-dihydroquinazolin-5-yl}oxy)ethyl]-benzoic acid at 3 mg/kg; settings: cynomolgus monkey, in vivo

## COc1cccc(CNC(=O)c2nc3cccc(Oc4ccccc4)c3c(=O)[nH]2)c1
Collagenase 3
  IC50: 0.53 nM

## COc1cccc(CNC(=O)c2nc3cccc(OCc4ccccc4)c3c(=O)[nH]2)c1
Collagenase 3
  IC50: 0.31 nM

## COc1cccc(CNC(=O)c2nc3cccc(OCCc4ccccc4)c3c(=O)[nH]2)c1
Collagenase 3
  IC50: 0.69 nM
Rattus norvegicus [1]
  CL: 28.3 mL/min/kg
Liver microsome [2]
  Microsomal clearance: 170 µL/min/mg

## COc1cccc(CNC(=O)c2nc3cccc(OCCCc4ccccc4)c3c(=O)[nH]2)c1
Collagenase 3
  IC50: 0.52 nM

## COc1cccc(CNC(=O)c2nc3cccc(OCCOCc4ccccc4)c3c(=O)[nH]2)c1
Collagenase 3
  IC50: 1.6 nM

## COc1cccc(CNC(=O)c2nc3cccc(NCCc4ccccc4)c3c(=O)[nH]2)c1
Collagenase 3
  IC50: 4.3 nM

## COc1cccc(CNC(=O)c2nc3cccc(SCCc4ccccc4)c3c(=O)[nH]2)c1
Collagenase 3
  IC50: 9.7 nM

## COc1cccc(CNC(=O)c2nc3cccc(CCCc4ccccc4)c3c(=O)[nH]2)c1
Collagenase 3
  IC50: 2.9 nM

## COc1cccc(CNC(=O)c2nc3cccc(COCc4ccccc4)c3c(=O)[nH]2)c1
Collagenase 3
  IC50: 1.7 nM

## COc1cccc(CNC(=O)c2nc3cccc(CN(C)Cc4ccccc4)c3c(=O)[nH]2)c1
Collagenase 3
  IC50: 16 nM

## COc1cccc(CNC(=O)c2nc3cccc(CC(=O)Nc4ccccc4)c3c(=O)[nH]2)c1
Collagenase 3
  IC50: 0.16 nM

## COc1cccc(CNC(=O)c2nc3cccc(OCCC4CCCCC4)c3c(=O)[nH]2)c1
Collagenase 3
  IC50: 0.99 nM

## COc1cccc(CNC(=O)c2nc3cccc(OCCN4CCCCC4)c3c(=O)[nH]2)c1
Collagenase 3
  IC50: 34 nM

## COc1cccc(CNC(=O)c2nc3ccc(F)c(OCCc4ccccc4)c3c(=O)[nH]2)c1
Collagenase 3
  IC50: 0.04 nM
Rattus norvegicus [1]
  CL: 17 mL/min/kg
Liver microsome [2]
  Microsomal clearance: 150 µL/min/mg

## COc1cccc(CNC(=O)c2nc3ccc(F)c(OCCc4ccc(F)cc4)c3c(=O)[nH]2)c1
Collagenase 3
  IC50: 0.15 nM
Rattus norvegicus [1]
  CL: 28.3 mL/min/kg
Liver microsome [2]
  Microsomal clearance: 180 µL/min/mg

## COc1cccc(CNC(=O)c2nc3ccc(F)c(OCCc4ccc(N)cc4)c3c(=O)[nH]2)c1
Collagenase 3
  IC50: 0.03 nM
Rattus norvegicus [1]
  CL: 233 mL/min/kg
Liver microsome [2]
  Microsomal clearance: 140 µL/min/mg

## COc1cccc(CNC(=O)c2nc3ccc(F)c(OCCc4ccc(C(=O)[O-])cc4)c3c(=O)[nH]2)c1.[Na+]
Rattus norvegicus [3]
  Activity: Non-toxic
[4]
  Vd: 0.995 L/kg
[5]
  clearance: 34.6 mL/min/kg
[6]
  Tmax: 0.25 h
[7]
  Cmax: 439 ng/mL
[8]
  AUC: 1600 ng·h/mL
[9]
  bioavailability: 23%
Rattus norvegicus [10]
  F: 4.9%
[11]
  Vd: 5.39 L/kg
[12]
  clearance: 26.9 mL/min/kg
[13]
  Tmax: 0.5 h
[14]
  Cmax: 439 ng/mL
[15]
  AUC: 1410 ng·h/mL
[16]
  bioavailability: 74%
Cavia porcellus
  F: 6.3%
[17]
  Tmax: 1.8 h
[18]
  Cmax: 2290 ng/mL
[19]
  AUC: 15700 ng·h/mL
[20]
  bioavailability: 35%
Oryctolagus cuniculus
  F: 11%
[21]
  Vd: 0.731 L/kg
[22]
  clearance: 3.08 mL/min/kg
[23]
  Tmax: 1.7 h
[24]
  Cmax: 3870 ng/mL
[25]
  AUC: 31800 ng·h/mL
[26]
  bioavailability: 58%
Canis familiaris
  F: 3%
Liver
  Stability: 1 µL/min/mg
[27]
  Stability: 3 µL/min/mg
Liver microsome [28]
  Stability: 3 µL/min/mg
Macaca fascicularis [29]
  AUC: 456 ng·h/mL
Macaca fascicularis [30]
  Tmax: 2.8 h
Macaca fascicularis [31]
  Cmax: 45 ng/mL
Macaca fascicularis [32]
  clearance: 20.9 mL/min/kg
Macaca fascicularis [33]
  bioavailability: 45%
[34]
  clearance: 3.7 mL/min/kg
[35]
  Stability: 2 µL/min/mg
Macaca fascicularis [36]
  Vd: 7.03 L/kg
[37]
  Vd: 1.14 L/kg
Macaca fascicularis [38]
  F: 1.5%
